Compounds with a hit are over-represented: about 2.3% of the library has one in this group of screens.
EBV gp42 block: blocks Epstein-Barr virus glycoprotein 42 binding; Fluorescence polarization binding assay, mP read-out; 0.42% of 220,000 active; Q1HVG2; inhibition, % (tested at 21.74 µM); in the data active = inhibition above about 50%
Target sequence (Q1HVG2 whole entry, looked up): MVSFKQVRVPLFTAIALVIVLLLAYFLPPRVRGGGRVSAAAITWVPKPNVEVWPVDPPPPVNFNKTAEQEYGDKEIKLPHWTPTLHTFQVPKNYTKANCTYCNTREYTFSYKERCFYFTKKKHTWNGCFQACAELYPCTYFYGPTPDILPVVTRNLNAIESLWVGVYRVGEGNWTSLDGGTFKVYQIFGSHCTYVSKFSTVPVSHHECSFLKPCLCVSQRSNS
NS3 helicase inh: HCV NS3 helicase inhibition | NS3 helicase DNA unwinding, Cy5 molecular beacon fluorescence | inhibition, % at 10.9 µM | 0.56% of 290,000 active | AID 1800;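 active = inhibition above the mean of all tested compounds plus 3 SD, set per campaign, cut at about 35% in these data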;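 note: 0% = DMSO wells and 100% = thioflavine S control wells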
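Compound dosing – single dose, 10.9 µM nominal final, DMSO 0.8% final · System – NS3 helicase fragment of HCV · Buffer or medium – MOPS pH 6.5, MgCl2, DTT, Tween20, BSA · Signal – Cy5 beacon fluorescence read at start and 1 h · Also added – annealed dual-labelled DNA beacon duplex, ATP-started · Schedule – 1 h at 25 °C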
HCV core dimer: blocks dimerization of HCV core protein | AID 1899 | 0.33% of 300,000 active | TR-FRET GST/Flag-core106 dimerization, 1536-well | inhibition, % at 5 µM;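 active = inhibition above the mean of all tested compounds plus 3 SD, set per screening campaign, cut at about 45% in these data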
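Material: Tagged HCV core106 pair (GST and Flag) | Amount: GST-core106 13.5 nM, Flag-core106 17 nM | Medium: KF-containing HEPES buffer, pH 7.45, DTT, CHAPS, BSA | Reagent: Eu donor and XL665 acceptor anti-tag antibodies | Schedule: 4 h at 22.5 °C | Technique: Time-resolved FRET, ex 340 nm, em 617 and 671 nm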
EBNA-1 inh: blocks EBNA-1 binding to DNA. EBNA-1 DNA binding, fluorescence polarization. inhibition, % at 14.8 µM. 0.34% of 300,000 active. AID 1950; in the data active = inhibition above about 28%
ZTA counter: ZTA (EBV) inhibition in EBNA-1 counter-screen. P03206. ZTA-DNA binding, fluorescence polarization. inhibition, % at 11 µM. 0.15% of 320,000 active. AID 2234; in the data active = inhibition above about 33%
GPR7 antagonist: antagonists of human GPR7 (neuropeptides B/W receptor 1); 1.1% of 290,000 active; P48145; AID 1861; inhibition, % at 4.4 µM; GPR7-expressing cells, fluorescence antagonist assay; in the data active = inhibition above about 16%, passing the limit was not always enough;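 note: cells stimulated with the agonist NPW; 0% = agonist with vehicle and 100% = vehicle without agonist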
Target sequence (P48145 whole entry, looked up): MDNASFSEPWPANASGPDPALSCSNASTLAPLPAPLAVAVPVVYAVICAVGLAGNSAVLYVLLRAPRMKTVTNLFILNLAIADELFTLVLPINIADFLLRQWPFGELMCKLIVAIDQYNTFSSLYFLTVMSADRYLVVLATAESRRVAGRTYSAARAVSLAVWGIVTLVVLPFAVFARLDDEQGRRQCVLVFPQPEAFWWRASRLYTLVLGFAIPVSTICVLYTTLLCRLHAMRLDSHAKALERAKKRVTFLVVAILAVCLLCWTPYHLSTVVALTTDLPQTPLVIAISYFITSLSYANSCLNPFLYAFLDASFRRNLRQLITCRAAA
An asterisk follows results filed as active; / = no result given.

SMILES | EBV gp42 block | NS3 helicase inh | HCV core dimer | EBNA-1 inh | ZTA counter | GPR7 antagonist
COc1ccc(NC(=O)CSc2nc3c(c(-c4cccs4)c2C#N)CN(C)CC3)cc1OC | 57* | -14 | 18 | -10 | -15 | -14
CCN(C(=O)CN1C(=O)S/C(=C\C=C\c2ccccc2)C1=O)C1CCS(=O)(=O)C1 (centres undefined) | / | -15 | 46* | 0 | -1 | -2
O=C(OCN1C(=O)c2ccccc2C1=O)c1ccccc1 | -6 | 5 | 3 | -3 | 6 | 4
CCOc1cc(Br)c(Br)c(C=Nc2ccc(NC(C)=O)cc2)c1O | 131* | 15 | 4 | -3 | -4 | -11
C#CCOCCOCCOCCNc1nc(N2CCOCC2)nc(N2CCN(C(=O)CCCCCCCCCCNC(=O)[C@@H]([C@H](C)CC)n3cc(CCCCCN)nn3)CC2)n1 | / | / | 3 | -3 | 2 | /
O=C(c1ccc(OC2CCN(Cc3ccccn3)CC2)cc1)N1CCC[C@H]1CO | / | 6 | -19 | 5 | -8 | 1
CN1CCN(C(=O)C2CCC(=O)N(CCc3cccc(F)c3)C2)CC1 (centres undefined) | / | -10 | -7 | 7 | -8 | -1
N#Cc1ccc(CSc2nnc(-c3ccccc3)n2Cc2ccco2)cc1 | -7 | 0 | 8 | 5 | 9 | 13
CCC(C(=O)Nc1sc(C(N)=O)c(C)c1C(=O)OC)c1ccccc1 (centres undefined) | -31 | 6 | 11 | 3 | 10 | 4
CCN(CC)c1nc2ccccc2nc1C(C#N)C(=O)NCCc1ccccc1 (centres undefined) | 78* | -5 | -5 | 8 | 4 | 9
O=C(N/N=C/c1cc(Br)cc(Cl)c1O)c1ccc2c(c1)OCO2 | / | / | 1 | -4 | 1 | /
CC(=O)Oc1ccc(C(=O)O)c(OC(C)=O)c1 | -14 | -1 | 0 | 9 | 5 | 2
O=C(NNC(=O)c1ccccc1F)c1cccc(-n2cccc2)c1 | / | / | 53* | 5 | 3 | /
Cc1ccc(C=Nc2ccccc2C(N)=O)o1 | -21 | 6 | 5 | 1 | 12 | 7
Oc1oc(-c2ccccc2)nc1C=Nc1cccc2ccccc12 | 75* | -2 | -3 | 9 | 20 | -3
CCOC(=O)c1cccc(N2C(N)=NC(N)=NC2(C)C)c1 | -9 | 2 | -7 | -3 | -4 | 16*
O=[N+]([O-])c1ccc(N=Nc2c(Cl)cc(O)cc2Cl)cc1 | 0 | 9 | -5 | 9 | -5 | 62*
O=C1Nc2ccccc2C12Nc1ccccc1-c1nc3ccccc3n12 (centres undefined) | -4 | 12 | -4 | 4 | 0 | 21*
CCCCn1nc(-c2ccccc2)c2nc3ccccc3nc21 | 154* | 11 | -2 | -8 | 14 | 2
FC(F)(F)c1ccccc1CN1CCN(C2CCCCCC2)CC1 | -11 | -17 | -8 | 8 | -3 | 20*
CCCCN(C(=O)Cn1nnc2ccccc21)C(C(=O)NCCOC)c1ccccc1 (centres undefined) | -7 | 5 | -3 | 4 | -22 | 19*
CN(C)c1ccc(/C=N/NC(=O)c2cnc3ccccc3c2)cc1 | 76* | 4 | -25 | 7 | 11 | -3
CCCCNCCOCCOc1ccccc1-c1ccccc1 | 4 | -16 | -10 | 34* | -4 | 6
COc1ccccc1OCC(=O)NCCC1=CCCCC1 | 10 | -7 | -6 | -23 | -1 | -10
Cn1nc(-c2ccccc2)c2nc3ccccc3nc21 | 126* | 9 | -5 | 0 | 17 | -9
SMILES | EBV gp42 block | NS3 helicase inh | HCV core dimer | EBNA-1 inh | ZTA counter | GPR7 antagonist
NC(=S)N=Nc1c(O)[nH]c2ccccc12 | 5 | 4 | -5 | 2 | -5 | -7
c1ccc2sc(C3CCN(Cc4nnnn4Cc4ccc5c(c4)OCO5)CC3)nc2c1 | 1 | -11 | 8 | -4 | 1 | -9
COc1cccc(-c2nn(-c3ccc(C)cc3)cc2C(=O)N2CCN(C3CCS(=O)(=O)C3)CC2)c1 (centres undefined) | / | / | / | / | -3 | /
Cc1cc(N2Cc3ccccc3C2)ccc1C=O | / | 1 | 48* | 3 | -9 | -15
Cc1nn(-c2ccccc2)c(N2CCCC2)c1/C=C1\N=C(c2ccc(F)cc2)OC1=O | 82* | -4 | 13 | 9 | -7 | -8
COc1cccc(C(c2nnnn2CCc2ccccc2)N2CCN(c3ccccc3)CC2)c1OC (centres undefined) | -7 | -17 | 16 | 4 | 13 | 14
CCCC(=O)OCCNc1cc(Sc2nc3ccccc3[nH]2)c2nonc2c1[N+](=O)[O-] | -19 | -57 | 2 | 1 | -7 | 25*
Cc1ccccc1OCC(O)Cn1c(=N)n(Cc2ccccc2)c2ccccc21 (centres undefined) | -6 | -72 | -3 | -14 | -13 | 35*
COc1ccc(CCNC(=S)N2CCN(S(=O)(=O)c3ccccc3)CC2)cc1 | / | / | 1 | -7 | -7 | /
O=C(NCCS(=O)(=O)N1CCN(c2ccccc2)CC1)c1cccc(F)c1 | / | / | -4 | -3 | -14 | /
CCN1CCN(CC(=O)N2N=C(c3cccs3)CC2c2ccc(OC)c(OC)c2)C(=O)C1=O (centres undefined) | 64* | -17 | 1 | 2 | 8 | 2
CC(C)(C)OC(=O)N1CCC(c2c(C(=O)O)cnn2-c2ccccc2Cl)CC1 | -16 | 4 | 0 | 0 | -1 | 5
CCN(CC)CCNS(=O)(=O)c1ccc2c3c(cccc13)C(=O)N2 | / | 9 | 7 | 14 | 5 | -19
COc1ccc(-c2nn(CCC(=O)O)cc2/C=N/NC(N)=S)cc1 | -3 | -2 | 0 | 9 | 7 | -12
CCN1C(=O)/C(=C\c2ccc(-c3ccc([N+](=O)[O-])cc3OC)o2)SC1=Nc1cccc(C(=O)O)c1 | 81* | 16 | / | / | / | 2
COC(=O)CSc1ncnc2c1sc1nc(-c3ccco3)c3c(c12)CC(C)(C)OC3 | -1 | 20 | 64* | 9 | -6 | 3
Cc1cccn2c(CNC3CCCc4ccccc43)c(C(=O)N3CCOCC3)nc12 (centres undefined) | -15 | -21 | 10 | 6 | 4 | -4
O=C(O)c1cc(O)c2c(c1)[C@@H]([C@H]1c3cc(C(=O)O)cc(O)c3C(=O)c3c(O[C@@H]4O[C@H](CO)[C@@H](O)[C@H](O)[C@H]4O)cccc31)c1cccc(OC3O[C@H](CO)[C@@H](O)[C@H](O)[C@H]3O)c1C2=O (some centres undefined) | / | / | -14 | 94* | 15 | /
Cc1cccc(C(=O)NNC(=O)CCCCC(=O)NNC(=O)c2cccc(C)c2)c1 | / | -1 | -12 | -11 | -9 | 17
